Screens as filed in PubChem BioAssay.
Rows were chosen to be rich in hits. Some 4.6% of all compounds tested hit in one or more screens of this group.
TAAR1 ag – agonists of human TAAR1. CHO RD-HGA16 TAAR1, Fluo-8 calcium fluorescence; vehicle wells 0%, saturating PEA agonist 100%. activation, % at 3 µM. hit rate 0.99% among 360,000;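 active means activation above the mean activation of all test compounds in the run plus 3 SD, cut at about 38% in these data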
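Benchmarks: low control DMSO, high control PEA (EC100); System: CHO RD-HGA16 cells carrying human TAAR1 plus Gα16; Detection: Fluo-8 fluorescence, 5 s baseline then 140 s kinetic read; Schedule: 17-24 h plating, Fluo-8 75 min 37 °C, 30 min RT; Read-out basis: % activation from peak over basal fluorescence ratio, DMSO-to-PEA scaled.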
TAAR1 antagonist – antagonists of human TAAR1; inhibition, % at 3 µM; AID 624466; Q96RJ0; CHO RD-HGA16 TAAR1, Fluo-8 calcium fluorescence, antagonist; hit rate 1.5% among 360,000;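 active means inhibition above a per-plate cutoff, the mean inhibition of test compounds on that plate plus 3 SD, cut at about 49% in these data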;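 further: 0% = DMSO plus EC80 beta-PEA response and 100% = DMSO alone without agonist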
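System: CHO RD-HGA16 cells bearing hTAAR1. Reagent: EC80 β-phenethylamine stimulus. Schedule: seeding 17-24 h prior, 75-min 37 °C, 30-min RT dye loading. Signal: Fluo-8 intracellular calcium dye fluorescence, real-time kinetic reads. Read-out: % inhibition from peak post-agonist over basal fluorescence ratio. Benchmarks: vehicle wells and EC80 agonist wells. Replicates: n of 1.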
OX1R antag-1 – OX1R (human) antagonism. O43613. OX1R-expressing cells, FRET antagonist read-out. inhibition, % at 6.6 µM. hit rate 1.8% among 330,000; in the data active means inhibition mostly above about 38%, no sharp cut-off; inactive means mostly below about 40%;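 further: 0% = agonist challenge alone and 100% = reference antagonist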
Target sequence (O43613 whole entry, looked up): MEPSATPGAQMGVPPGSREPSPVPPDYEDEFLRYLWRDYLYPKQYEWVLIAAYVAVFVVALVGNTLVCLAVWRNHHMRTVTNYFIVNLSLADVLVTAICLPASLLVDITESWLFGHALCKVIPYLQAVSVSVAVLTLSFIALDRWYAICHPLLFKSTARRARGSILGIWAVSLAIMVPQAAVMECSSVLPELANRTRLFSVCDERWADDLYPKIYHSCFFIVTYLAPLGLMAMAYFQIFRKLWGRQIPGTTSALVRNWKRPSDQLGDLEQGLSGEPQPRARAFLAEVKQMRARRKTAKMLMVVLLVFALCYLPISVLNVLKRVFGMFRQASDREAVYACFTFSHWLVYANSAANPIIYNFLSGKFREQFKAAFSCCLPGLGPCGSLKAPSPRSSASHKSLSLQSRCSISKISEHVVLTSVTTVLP
CHO parental Ca – signal in parental CHO cells, OX1R antagonist counter-screen; parental CHO-K1, ATP-induced calcium, Fluo-8 fluorescence; hit rate 0.63% among 330,000; inhibition, % at 5.6 µM; AID 463079;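 active means inhibition above that plate's mean sample inhibition plus 3 SD, cut at about 26% in these data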;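 further: 0% = ATP-challenged DMSO wells and 100% = DMSO wells without ATP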
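test system = CHO parental line | reagent = ATP stimulus | measured by = intracellular calcium via Fluo-8 no-wash fluorescent dye | control set = ATP and no-ATP DMSO wells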
OX1R antag-2 – antagonists of human orexin 1 receptor. O43613. CHO/OX1R cells, Fluo-8 calcium fluorescence, orexin A. inhibition, % at 5 µM. hit rate 0.43% among 330,000. AID 434989;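 active means inhibition above its plate's threshold, mean inhibition of all tested compounds on the plate plus 3 SD, cut at about 37% in these data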;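 further: 0% = orexin A challenge wells and 100% = SB-334867-A antagonist wells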
GPR7 antag – blocks human GPR7 receptor signaling; P48145; inhibition, % at 4.4 µM; GPR7-expressing cells, fluorescence antagonist assay; hit rate 1.1% among 290,000; in the data active means inhibition above about 16%, passing the limit was not always enough;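 further: cells stimulated with the agonist NPW; 0% = agonist with vehicle and 100% = vehicle without agonist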
Target sequence (P48145 whole entry, looked up): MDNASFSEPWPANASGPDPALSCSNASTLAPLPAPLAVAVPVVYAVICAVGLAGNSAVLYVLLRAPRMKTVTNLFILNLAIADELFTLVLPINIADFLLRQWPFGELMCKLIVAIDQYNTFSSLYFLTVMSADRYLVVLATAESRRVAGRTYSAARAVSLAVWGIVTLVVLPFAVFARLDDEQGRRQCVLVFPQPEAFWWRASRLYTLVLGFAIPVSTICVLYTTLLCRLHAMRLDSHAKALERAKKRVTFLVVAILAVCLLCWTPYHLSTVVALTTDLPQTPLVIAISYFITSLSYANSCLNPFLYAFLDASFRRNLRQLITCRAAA
TAAR1 nonsel count – counter-screen for TAAR1 antagonists: nonselective antagonists; hit rate 77% among 2,400; AID 651780; counterscreen cell line, calcium fluorescence, antagonist mode; shares compounds with TAAR1 antagonist; inhibition, % at 3 µM; in the data active means inhibition above about 22%;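 further: CHO-Ga16 host cells stimulated with ATP at an EC80 level; 0% = agonist EC80 plus vehicle and 100% = vehicle without agonist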
TAAR1 ant conf – confirmation of human TAAR1 antagonists | shares compounds with TAAR1 antagonist | TAAR1-expressing cells, fluorescence antagonist read-out | inhibition, % at 3 µM | hit rate 40% among 2,400; in the data active means inhibition above about 49%;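 further: CHO-Ga16 host cells challenged with agonist PEA near its EC80; 0% = agonist at EC80 plus vehicle and 100% = vehicle with no agonist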
Ga16 ag counter – nonselective Ga16 agonism, counter-screen. hit rate 18% among 2,400. shares compounds with TAAR1 antagonist. Ga16-expressing cells, calcium fluorescence, agonist counterscreen. AID 651953. activation, % at 3 µM; in the data active means activation above about 12%;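 further: 0% = vehicle wells and 100% = saturating stimulus response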
TAAR1 ag count – activates human TAAR1 in antagonist counter-screen; shares compounds with TAAR1 antagonist; hTAAR1 cell line, fluorescence activation, agonist mode; activation, % at 3 µM; hit rate 2% among 2,400; AID 651955; in the data active means activation above about 37%;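 further: CHO cells stably expressing TAAR1 with calcium dye readout; 0% = DMSO vehicle and 100% = full agonist response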
* hit, by the source's call; · = no result given.

SMILES | TAAR1 ag | TAAR1 antagonist | OX1R antag-1 | CHO parental Ca | OX1R antag-2 | GPR7 antag | TAAR1 nonsel count | TAAR1 ant conf | Ga16 ag counter | TAAR1 ag count
COc1ccc(CC(=O)Nc2nc(-c3cc(OC)ccc3OC)cs2)cc1 | 12 | 55* | 25 | -23 | -21 | -12 | 22* | 34 | 7 | 2
O=C(NC[C@H]1CCCO1)c1cccc2c1C(=O)c1ccc(-c3ccc(F)cc3OCc3ccccc3)cc1S2(=O)=O | 19 | 69* | 16 | -4 | 7 | · | 37* | 51* | 8 | 8
Cc1ccccc1C(=O)Oc1ccc(Sc2ccc(O)cc2)cc1 | 10 | 61* | 24 | -17 | 4 | -17 | 18 | 15 | -1 | 0
Cc1cccc(NC(=O)c2oc3ccc(S(=O)(=O)N4CCOCC4)cc3c2C)c1C | 18 | 58* | 5 | -10 | -3 | -3 | 31* | 51* | 9 | 9
CC(=O)c1cccc(NC(=O)c2cc(-c3ccco3)nc3ccccc23)c1 | 13 | 63* | 16 | -15 | -19 | 0 | 31* | 50* | 7 | 7
COc1ccc(C(=O)c2cnc3ccccc3c2-c2ccccc2)cc1 | 11 | 57* | 41 | -27 | -27 | -11 | 21 | 44 | 4 | 0
COc1cc(/C=N/NC(=O)c2ccccn2)ccc1OC(=O)c1ccccc1Br | 7 | 70* | 10 | -26 | -20 | -23 | 35* | 53* | 9 | 5
CC(NC(=O)c1ccc(CS(=O)(=O)c2ccc(Cl)cc2)o1)c1ccc2c(c1)OCCO2 (stereo not given) | 19 | 59* | 21 | -18 | -21 | 2 | 32* | 53* | 11 | 9
CCOc1cc2c(cc1OCC)CN(CC(=O)Nc1ccccc1C(=O)NC1CC1)CC2 | 6 | -21 | 9 | -33 | -46 | · | · | · | · | ·
CCOc1ccc(NC(=O)/C(C#N)=C/c2cn(CC(=O)O)c3ccccc23)cc1 | -1 | -18 | · | · | · | -13 | · | · | · | ·
NC(=O)C[C@@H]1NC(=O)c2cc([N+](=O)[O-])cc(F)c2NCCCC[C@@H](C(N)=O)NC(=O)[C@H](CO)NC1=O | 10 | -9 | · | · | · | 1 | · | · | · | ·
O=C1NC(Cc2ccc(O)cc2)c2nc3ccc(Br)cc3c(=O)n2-c2ccc(Cl)cc21 (stereo not given) | 8 | -24 | 10 | -11 | -2 | · | · | · | · | ·
O=C(NCC1CCCO1)c1cc(S(=O)(=O)Nc2ccc(Br)cc2)ccc1Cl (stereo not given) | 6 | 14 | 3 | -2 | -22 | -2 | · | · | · | ·
O=C(NCc1ccco1)c1cccc(Nc2nc3ccc(Br)cc3[nH]2)c1 | 18 | 56* | 19 | -26 | -22 | -9 | 24* | 27 | 5 | 12
O=C(Nc1cccc2ccccc12)c1ccccc1 | 0 | -10 | 4 | -14 | -5 | -5 | · | · | · | ·
O=C(N/N=C/c1cccc(O)c1)c1ccc(COc2ccccc2Br)cc1 | 0 | 91* | 37 | -20 | -14 | -13 | 27* | 78* | 4 | 5
CC(=O)Nc1ccc(S(=O)(=O)N(Cc2ccco2)Cc2cc3ccccc3[nH]c2=O)cc1 | 19 | 73* | 39* | -27 | -13 | -8 | 27* | 57* | 9 | 11
O=[N+]([O-])c1ccc2c(c1)CCCO[C@]21O[C@H](CCO)C[C@H](O)[C@H]1O | 0 | -6 | · | · | · | · | · | · | · | ·
CCOC(=O)Cc1cnc(NC(=O)Cn2nnc(-c3ccc(OCC)cc3)n2)s1 | 34 | 5 | 2 | -14 | -9 | 6 | · | · | · | ·
COc1ccc(/C=N/NC(=O)c2ccc(COc3cccc4cccnc34)cc2)cc1O | 8 | 63* | 23 | -16 | -27 | -17 | 26* | 44 | 10 | 12
COc1ccc2c(c1OC)C(=O)N1c3ccccc3C(=O)N(c3ccc(F)cc3)C21 (stereo not given) | 19 | 82* | 35 | -17 | -24 | 16 | 28* | 49* | 8 | 11
CCc1cccc(NC(=O)CCc2nc(-c3cccs3)no2)c1 | 3 | -2 | 23 | 6 | -14 | -1 | · | · | · | ·
O=C(COc1c(Cl)cccc1Cl)NN1C(=O)CSC1=S | 4 | 7 | 13 | 5 | -8 | -2 | · | · | · | ·
Cc1ccc(S(=O)(=O)N2[C@H](CC(=O)c3ccc(Cl)c(Cl)c3)OC[C@@H]2C(C)C)cc1 | 0 | -9 | · | · | · | · | · | · | · | ·
O=C(CNS(=O)(=O)c1ccc(Cl)c(C(F)(F)F)c1)NC1CCCCC1 | 17 | -21 | -3 | -24 | -10 | · | · | · | · | ·
SMILES | TAAR1 ag | TAAR1 antagonist | OX1R antag-1 | CHO parental Ca | OX1R antag-2 | GPR7 antag | TAAR1 nonsel count | TAAR1 ant conf | Ga16 ag counter | TAAR1 ag count
CCc1ccc(NC(=O)C2=CC(c3ccc(OC)c(OC)c3)=NS(=O)(=O)N2C)cc1 | 6 | 68* | 16 | 4 | -1 | 8 | 33* | 37 | 7 | 7
COc1ccc(-c2ccc(C(=O)Nc3cc(OC)c(OC)c(OC)c3)c3occc23)c(C)c1 | 0 | 61* | · | · | · | · | 30* | 49* | 9 | 10
CCOCc1c(C(=O)NC2=Nc3ccccc3NC(CC)=C2C(=O)OCC)oc2ccccc12 | 13 | 61* | 40* | -21 | -5 | 2 | 30* | 55* | 4 | 2
COc1ccc(C(=O)N2CCc3ccccc3C2)cc1S(=O)(=O)N1CCCC1 | 9 | -11 | · | · | · | · | · | · | · | ·
COc1ccnc(Oc2ccc(F)cc2)c1C(=O)N/C=N/OCc1ccc(Cl)cc1Cl | 35 | 63* | 9 | -10 | -9 | -14 | 29* | 57* | 13* | 22
CSc1nc2nccc(-c3ccc(Oc4ccccc4)cc3)n2n1 | 11 | 56* | 12 | -4 | -35 | -7 | 16 | 22 | 2 | 10
Cc1ccc(NC(C(=O)c2ccccc2)c2ccccc2)cc1 (stereo not given) | -2 | 6 | · | · | · | · | · | · | · | ·
c1ccc(CCCCN2C(Nc3ccccc3)=NC[C@@H]2Cc2ccccc2)cc1 | 37 | 22 | 35 | -14 | -8 | · | · | · | · | ·
CC(C)(C)c1cnnn1-c1ccc(NC(=O)c2ccc(Br)o2)cc1 | 7 | 58* | 17 | -13 | -24 | -14 | 12 | 16 | 2 | -1
